ChEMBL document CHEMBL3351594, “Cytotoxic dimeric epipolythiodiketopiperazines from the ascomycetous fungus Preussia typharum” (J Nat Prod, 2014)

Tests used:
[1] = Cytotoxicity against human NCI-ADR-RES cells by SRB method; format: functional
How it was run: (§1)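 NCI-60 in vitro drug screening panel. Values are the molar concentrations giving 50% growth inhibition (GI50) and total growth inhibition (TGI).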

[2] = tested on: SNB-19; experiment: Cytotoxicity against human SNB19 cells by SRB method; format: functional
How it was run: (§2)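 NCI-60 in vitro screen panel of human tumor lines; GI50 (molar concentration giving 50% growth inhibition) and TGI (total growth inhibition) taken from dose–response data.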

[3] = tested on: SK-MEL-2; experiment: Cytotoxicity against human SK-MEL-2 cells by SRB method; format: functional; how it was run: as §1
[4] = tested on: SF-295; experiment: Cytotoxicity against human SF295 cells by SRB method; format: functional; how it was run: as §1
[5] = tested on: IGROV-1; experiment: Cytotoxicity against human IGROV1 cells by SRB method; format: functional; how it was run: as §1
[6] = Cytotoxicity against human UACC257 cells by SRB method; format: functional; how it was run: as §2
[7] = tested on: M14; experiment: Cytotoxicity against human M14 cells by SRB method; format: functional; how it was run: as §1
[8] = tested on: MCF7; experiment: Cytotoxicity against human MCF7 cells by SRB method; format: functional; how it was run: as §1
[9] = tested on: SF-539; experiment: Cytotoxicity against human SF539 cells by SRB method; format: functional; how it was run: as §1
[10] = tested on: DU-145; experiment: Cytotoxicity against human DU145 cells by SRB method; format: functional; how it was run: as §1
[11] = Cytotoxicity against human OVCAR8 cells by SRB method; format: functional; how it was run: as §1
[12] = tested on: T47D; experiment: Cytotoxicity against human T47D cells by SRB method; format: functional; how it was run: as §2
[13] = tested on: A549; experiment: Cytotoxicity against human A549 cells by SRB method; format: functional; how it was run: as §1
[14] = tested on: U-251; experiment: Cytotoxicity against human U251 cells by SRB method; format: functional; how it was run: as §2
[15] = tested on: RPMI-8226; experiment: Cytotoxicity against human RPMI8226 cells by SRB method; format: functional; how it was run: as §1
[16] = tested on: Mus musculus; experiment: Toxicity in athymic nude mouse xenografted with human UACC62 cells assessed as rapid and persistent weight loss at 10 mg/kg, ip; format: organism-based, UACC-62; set-up: dose 10 mg/kg, route intraperitoneal; conditions: in vivo
[17] = read-out: LC50 (the source's name)

`CC(C)[C@@]12SS[C@]3(C(=O)N1C)[C@@H](O)[C@]1(C45c6ccccc6N[C@H]4N4C(=O)[C@@]6(CO)SS[C@@]4(C(=O)N6C)[C@H]5O)c4ccccc4N[C@@H]1N3C2=O` (stereo not given in full) gave a TGI [1] of 0.12 µM, a CC50 [1, 17] of 0.355 µM and a GI50 [2] of 0.112 µM. For the same compound, the TGI [2] was 0.513 µM, the CC50 [2, 17] was 1.66 µM and the GI50 [3] was 0.0098 µM. It also gave a TGI [3] of 0.0204 µM, a CC50 [3, 17] of 0.0437 µM and a GI50 [4] of 0.0575 µM. The TGI [4] was 0.155 µM, the CC50 [4, 17] was 0.417 µM and the GI50 [5] was 0.0245 µM. It also gave a TGI [5] of 0.1 µM, a CC50 [5, 17] of 0.339 µM and a GI50 ([6]; UACC-257) of 0.0087 µM. For the same compound, the TGI ([6]; UACC-257) was 0.0195 µM, the CC50 ([6]; UACC-257, read-out: LC50 (the source's name)) was 0.0437 µM and the GI50 [7] was 0.0135 µM. The TGI [7] was 0.0537 µM, the CC50 [7, 17] was 0.182 µM and the GI50 [8] was 0.01 µM. It also gave a TGI [8] of 0.055 µM, a CC50 [8, 17] of 0.166 µM and a GI50 [9] of 0.0151 µM. It also gave a TGI [9] of 0.0589 µM, a CC50 [9, 17] of 0.2 µM and a GI50 [10] of 0.0148 µM. For the same compound, the TGI [10] was 0.0537 µM, the CC50 [10, 17] was 0.2 µM and the GI50 ([11]; OVCAR-8) was 0.0095 µM. For the same compound, the TGI ([11]; OVCAR-8) was 0.0191 µM, the CC50 ([11]; OVCAR-8, read-out: LC50 (the source's name)) was 0.038 µM and the GI50 [12] was 0.0091 µM. The TGI [12] was 0.0263 µM, the CC50 [12, 17] was 0.102 µM and the GI50 [13] was 0.0263 µM. The TGI [13] was 0.0933 µM, the CC50 [13, 17] was 0.263 µM and the GI50 [14] was 0.0178 µM. It also gave a TGI [14] of 0.0617 µM, a CC50 [14, 17] of 0.178 µM and a GI50 [15] of 0.0123 µM. The TGI [15] was 0.0347 µM, the CC50 [15, 17] was greater than 50 µM and the Activity [16] was 5%.
